# Published values collected from several papers.
# Lines come from different studies, so protocols differ.
# Target: Ephrin type-A receptor 1 (EPHA1, Homo sapiens, UniProt P21709)
# Residues used in one study (P21709 26-976): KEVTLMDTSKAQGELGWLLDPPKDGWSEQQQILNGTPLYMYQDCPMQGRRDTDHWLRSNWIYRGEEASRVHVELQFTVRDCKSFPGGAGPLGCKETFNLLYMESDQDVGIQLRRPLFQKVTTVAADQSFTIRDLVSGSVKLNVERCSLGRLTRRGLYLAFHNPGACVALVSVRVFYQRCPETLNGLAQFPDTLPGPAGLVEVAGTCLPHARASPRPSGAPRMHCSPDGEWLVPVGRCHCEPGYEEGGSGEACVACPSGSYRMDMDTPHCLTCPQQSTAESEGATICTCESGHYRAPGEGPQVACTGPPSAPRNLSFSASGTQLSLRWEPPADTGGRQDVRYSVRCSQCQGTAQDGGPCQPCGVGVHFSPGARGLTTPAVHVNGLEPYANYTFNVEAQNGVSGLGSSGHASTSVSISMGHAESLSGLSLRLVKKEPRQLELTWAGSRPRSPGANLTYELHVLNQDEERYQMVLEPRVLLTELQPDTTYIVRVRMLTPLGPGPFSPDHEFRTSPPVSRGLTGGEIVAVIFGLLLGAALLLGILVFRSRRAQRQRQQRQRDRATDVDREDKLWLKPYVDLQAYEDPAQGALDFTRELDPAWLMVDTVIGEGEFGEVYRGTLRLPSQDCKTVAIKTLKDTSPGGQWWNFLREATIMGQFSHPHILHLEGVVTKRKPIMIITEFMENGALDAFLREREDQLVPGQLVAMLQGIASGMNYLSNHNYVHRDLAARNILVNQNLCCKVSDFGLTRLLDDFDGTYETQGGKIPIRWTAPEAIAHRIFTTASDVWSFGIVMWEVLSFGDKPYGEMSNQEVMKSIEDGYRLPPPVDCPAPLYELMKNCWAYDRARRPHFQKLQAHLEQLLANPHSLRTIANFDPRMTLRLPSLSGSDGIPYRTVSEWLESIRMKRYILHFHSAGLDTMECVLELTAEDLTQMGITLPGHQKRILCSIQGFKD
Compound,effect on,mode,method,concentration,measurement,value
CNC(=O)c1cc(Oc2ccc(NC(=O)Nc3ccc(Cl)c(C(F)(F)F)c3)cc2)ccn1,enzyme activity,inhibitor,,0.3 µM,inhibition,23%
CS(=O)(=O)N1CCCC(NC(=O)[C@H](CCC2CCCCC2)NC(=O)c2ccc(CNc3ncnc4c3nnn4-c3ccccc3)cc2)C1 (some centres unmarked),cell-free assay,,competition with immobilised ligand,0.1 µM,remaining binding,95%
N#CCCc1ccc2c(c1)-c1[nH]c3ccc([N+](=O)[O-])cc3c1CC(=O)N2,cell-free assay,,,0.5 µM,remaining signal,91.7%
O=C1CCc2cc(Nc3cc(OC4CCOCC4)c([N+](=O)[O-])cc3Cl)ccc2N1,cell-free assay,,competition with immobilised ligand,1 µM,remaining binding,81%
CCCCNc1ncc2c(-c3ccc(F)cc3)nn(C[C@H]3CC[C@H](N)CC3)c2n1,target engagement in cells,inhibitor,chemoproteomics,20 mM,inhibition,> 97%
O=C1NC(=O)c2cc(Nc3ccc(F)cc3)c(Nc3ccc(F)cc3)cc21,cell-free assay,,,0.5 µM,remaining signal,97.4%
CNC(=O)Nc1ccc2c(c1)[C@@]1(CC2)OC(=O)N(CC(=O)N(Cc2ccc(F)cc2)[C@@H](C)C(F)(F)F)C1=O,cell-free assay,,competition with immobilised ligand,1 µM,remaining binding,100%
Oc1cccc(-c2nc(N3CCOCC3)c3oc4ncccc4c3n2)c1,cell-free assay,,,0.5 µM,remaining signal,87.8%
COc1cc(Cl)c(C(=O)N[C@@H](CN[C@H]2CC[C@@H](N)CC2)Cc2ccc(C#N)cc2)cc1-c1ccc(CN[C@H](C)c2ccc(C)cc2)o1,enzyme activity,inhibitor,,1 µM,remaining activity,105%
CCCOc1ccc(OC)c(F)c1C(=O)c1ccc(C(=O)N[C@@H]2CNC[C@H]2NC(=O)c2ccc3[nH]ncc3c2)cc1,enzyme activity,inhibitor,,10 µM,remaining activity,85%
COc1cc(-c2cc(-c3ccc(N4CCNCC4)cc3)cnc2C)cc(OC)c1OC,enzyme activity,inhibitor,,1 µM,inhibition,16%
CCCS(=O)(=O)Nc1ccc(F)c(C(=O)c2c[nH]c3ncc(-c4ccc(Cl)cc4)cc23)c1F,enzyme activity,inhibitor,,1 µM,inhibition,< 10%
COc1ccc2c(c1)O[C@H](c1ccc(OC)c(OC)c1)C[C@@H]2NC(=O)C1(c2ccc3c(c2)OC(F)(F)O3)CC1,cell-free assay,,competition with immobilised ligand,1 µM,remaining binding,88%
CC(C)(C)c1nc(-c2cccc(NS(=O)(=O)c3c(F)cccc3F)c2F)c(-c2ccnc(N)n2)s1,enzyme activity,inhibitor,radiometric,1 µM,remaining activity,81%
Cc1ccc(Nc2nccc(N(C)c3ccc4c(C)n(C)nc4c3)n2)cc1S(N)(=O)=O,enzyme activity,inhibitor,,0.3 µM,inhibition,23%
C[C@@H]1CN(c2cc(-c3nn(C)c4ccc(OC5(C)CC5)cc34)ncn2)C[C@H](C)O1,cell-free assay,,competition with immobilised ligand,1 µM,remaining binding,100%
CCN(CC)CCNC(=O)c1c(C)[nH]c(/C=C2\C(=O)Nc3ccc(F)cc32)c1C,enzyme activity,inhibitor,,10 µM,inhibition,62%
CCN(CC)c1ccc(C2=NNC(=O)CC2C)cc1[N+](=O)[O-] (centres unmarked),enzyme activity,inhibitor,,10 µM,remaining activity,112%
CC(C)(O)[C@H]1CC[C@H](Nc2ccc3ncc(-c4cccc(C(F)(F)F)c4)n3n2)CC1,enzyme activity,inhibitor,,1 µM,remaining activity,99.6%
O=C(Nc1cnn(-c2csc(C(=O)NC3COC3)c2)c1)Nc1c(F)cccc1Cl,enzyme activity,inhibitor,,5 µM,remaining activity,88.4%
COc1cc2ncnc(Nc3ccc(Oc4ccccc4)cc3C)c2cc1OC,enzyme activity,inhibitor,,1 µM,inhibition,11%
Cc1cnc(NC2CCOCC2)nc1-n1cnc(C(=O)NC(CN)c2cc(F)cc(Cl)c2)c1 (centres unmarked),enzyme activity,inhibitor,radiometric,1 µM,remaining activity,99%
Cn1nc(C(=O)NCc2ccc(C(=O)O)cc2)cc1-c1ccc2[nH]ccc2c1,cell-free assay,,competition with immobilised ligand,0.1 µM,remaining binding,95%
COc1cccc2c(NCc3ccccc3)nc(-n3c(N)nc4ccccc43)nc12,target engagement in cells,inhibitor,chemoproteomics,20 mM,inhibition,-22.2%
CN(C)C(=O)Cn1cc(-c2nc(C3(c4ccc(-c5cnc(N)nc5)cc4)CC3)no2)cn1,cell-free assay,,competition with immobilised ligand,1 µM,remaining binding,100%
Cc1ccc(C(=O)NCc2ccsc2)cc1C#Cc1cn(C(C)C)c2ncnc(N)c12,enzyme activity,inhibitor,,1 µM,activity vs control,45%
